Results on 24 compounds are retold here after ChEMBL document CHEMBL3769396 (J Med Chem, 2016).

Assay [1] is filed under the species Homo sapiens. The assay can be described thus: Selectivity ratio of IC50 for class1 HDAC (unknown origin) to IC50 for HDAC6 (unknown origin). An outline of the steps:
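Ratio of IC50 HDAC1 (or HDAC8) to IC50 HDAC6. Human recombinant HDAC1/6 were run in Tris-HCl pH 8.0 with NaCl, KCl, MgCl2 and BSA, using ZMAL substrate. HDAC8 was run in KH2PO4/Tris pH 7.5 with Z-L-Lys(ε-trifluoroacetyl)-AMC. All: 90 min at 37 °C, then TSA/trypsin stop for 30 min, fluorescence ex 390/em 460 nm. IC50 is the mean of at least two experiments.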

Assay [2] deals with T1, Histone deacetylase 1 (Homo sapiens, UniProt Q13547). The assay can be described thus: Inhibition of human HDAC1 at 10 uM using (Z-(Ac)Lys-AMC) as substrate after 90 mins by fluorescence analysis.
The target of assay [3] is T2, Protein deacetylase HDAC6 (Homo sapiens, UniProt Q9UBN7).
T2 sequence (Q9UBN7 whole entry): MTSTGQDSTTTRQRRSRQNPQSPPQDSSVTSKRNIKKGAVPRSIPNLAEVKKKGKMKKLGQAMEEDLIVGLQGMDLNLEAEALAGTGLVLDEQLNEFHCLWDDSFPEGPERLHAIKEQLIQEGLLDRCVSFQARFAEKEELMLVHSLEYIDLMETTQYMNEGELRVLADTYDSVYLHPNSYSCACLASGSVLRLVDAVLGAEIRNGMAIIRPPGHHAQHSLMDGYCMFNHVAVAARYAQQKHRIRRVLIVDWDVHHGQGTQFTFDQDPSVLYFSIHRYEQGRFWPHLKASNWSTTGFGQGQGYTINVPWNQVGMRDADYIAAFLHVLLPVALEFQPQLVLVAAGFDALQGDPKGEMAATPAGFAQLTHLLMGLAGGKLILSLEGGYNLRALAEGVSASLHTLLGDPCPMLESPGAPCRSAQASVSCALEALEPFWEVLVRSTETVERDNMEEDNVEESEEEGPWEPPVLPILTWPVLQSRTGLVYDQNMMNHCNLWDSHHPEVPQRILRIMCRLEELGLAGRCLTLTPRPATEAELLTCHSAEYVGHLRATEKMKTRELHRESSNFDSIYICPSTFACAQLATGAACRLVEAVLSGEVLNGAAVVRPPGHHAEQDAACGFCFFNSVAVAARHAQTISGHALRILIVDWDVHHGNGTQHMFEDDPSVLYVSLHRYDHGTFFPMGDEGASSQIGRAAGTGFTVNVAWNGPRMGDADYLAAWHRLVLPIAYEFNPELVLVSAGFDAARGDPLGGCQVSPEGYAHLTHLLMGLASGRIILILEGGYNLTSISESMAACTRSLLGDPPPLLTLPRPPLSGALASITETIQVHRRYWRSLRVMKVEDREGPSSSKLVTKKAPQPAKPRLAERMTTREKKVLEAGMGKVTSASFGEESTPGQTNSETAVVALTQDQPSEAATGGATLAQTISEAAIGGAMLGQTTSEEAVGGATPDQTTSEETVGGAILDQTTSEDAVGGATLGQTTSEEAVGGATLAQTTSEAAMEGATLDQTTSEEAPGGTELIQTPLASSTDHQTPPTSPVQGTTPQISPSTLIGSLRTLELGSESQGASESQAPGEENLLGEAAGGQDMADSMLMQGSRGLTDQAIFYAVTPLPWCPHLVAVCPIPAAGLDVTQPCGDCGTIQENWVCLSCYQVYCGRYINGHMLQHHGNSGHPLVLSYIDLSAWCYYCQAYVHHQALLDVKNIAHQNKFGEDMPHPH
The assay can be described thus: Inhibition of human HDAC6 using (Z-(Ac)Lys-AMC) as substrate after 90 mins by fluorescence analysis.

Assay [4] has as its target T3, Histone deacetylase 8 (Homo sapiens, UniProt Q9BY41).
T3 sequence (Q9BY41 whole entry): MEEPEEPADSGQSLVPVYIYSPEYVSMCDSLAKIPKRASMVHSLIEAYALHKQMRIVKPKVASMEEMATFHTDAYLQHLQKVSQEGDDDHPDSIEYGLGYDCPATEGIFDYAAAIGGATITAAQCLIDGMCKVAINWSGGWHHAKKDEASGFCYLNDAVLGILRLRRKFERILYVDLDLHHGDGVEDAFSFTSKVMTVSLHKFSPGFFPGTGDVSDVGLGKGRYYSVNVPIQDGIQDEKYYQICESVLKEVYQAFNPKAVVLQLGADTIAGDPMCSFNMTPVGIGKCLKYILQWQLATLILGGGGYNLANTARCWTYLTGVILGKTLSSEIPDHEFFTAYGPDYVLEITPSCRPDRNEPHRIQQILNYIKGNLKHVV
In words: Inhibition of human HDAC8 using Z-L-Lys([…]-trifluoroacetyl)-AMC as substrate after 90 mins by fluorescence analysis.

In assay [5] the target is T1, Histone deacetylase 1. In words: Inhibition of human HDAC1 using (Z-(Ac)Lys-AMC) as substrate after 90 mins by fluorescence analysis.
Assay [6] is described as follows: Cytotoxicity against human HL60 cells after 72 hrs by cell titre 96 aqueous cell proliferation assay. It counts as functional, HL-60. In short, it runs like this: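 HL60 cells, 5000/well in RPMI with 10% FBS, 2 mM L-glutamine and penicillin/streptomycin, treated with a range of concentrations (0.05% DMSO control) for 72 h. MTS/PMS (20:1) was then added and A490 read after 2-4 h, with the cell-free background subtracted. GI50 is the concentration giving 50% viable cells; triplicates, mean of at least two experiments.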

The target in assay [7] is T4, Histone deacetylase 8 (Homo sapiens) (UniProt Q9BY41).
T4 sequence (whole entry): T3 sequence (Q9BY41 whole entry)
The assay can be described thus: Inhibition of human HDAC8 at 100 uM using Z-L-Lys([…]-trifluoroacetyl)-AMC as substrate after 90 mins by fluorescence analysis.

pIC50: −log10 of the molar value.

T1 sequence (Q13547 whole entry): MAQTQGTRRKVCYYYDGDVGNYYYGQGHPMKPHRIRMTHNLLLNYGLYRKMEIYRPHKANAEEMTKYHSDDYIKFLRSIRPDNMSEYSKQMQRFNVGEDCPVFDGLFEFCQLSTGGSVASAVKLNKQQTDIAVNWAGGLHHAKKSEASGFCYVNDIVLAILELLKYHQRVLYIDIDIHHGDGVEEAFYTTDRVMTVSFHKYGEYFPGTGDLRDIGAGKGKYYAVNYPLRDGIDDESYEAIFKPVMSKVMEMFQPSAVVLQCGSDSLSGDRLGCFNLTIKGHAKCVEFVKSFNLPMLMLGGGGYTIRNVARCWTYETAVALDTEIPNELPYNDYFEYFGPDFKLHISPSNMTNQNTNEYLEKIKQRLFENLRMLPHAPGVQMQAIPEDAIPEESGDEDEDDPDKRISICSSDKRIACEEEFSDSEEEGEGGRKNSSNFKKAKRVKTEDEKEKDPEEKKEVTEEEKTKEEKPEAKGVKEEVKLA

As to `O=C(CCCCCCNC(=O)c1cnc(N(c2ccccc2)c2ccccc2)nc1)NO`, in assay [1], the Ratio IC50 came to 10.
For `O=C(NO)c1csc(-c2cccnc2)n1`, in assay [2], the inhibition worked out at 36%. Further, in assay [3], the pIC50 was 6.52.
`O=C(NO)c1noc(-c2ccc(Br)cc2)n1`: the negative logarithm of the IC50 (pIC50) in assay [4] is 4.70; in assay [5], 4.48; in assay [3], 5.56.
For the compound `O=C(NO)c1coc(-c2ccc(-c3ccccc3)cc2)n1`, the negative logarithm of the IC50 (pIC50) in assay [4] is 4.56; in assay [5], 4.53; in assay [3] it was 7.05. Moreover, the GI50 in assay [6] (Homo sapiens, HL-60, 72 h) is 5.6 µM.
`O=C(NO)c1coc(C(c2ccccc2)c2ccccc2)n1`: the pIC50 is 5.57 in assay [4], 4.03 in assay [5] and 5.03 in assay [3].
Consider `O=C(NO)c1coc(-c2cccs2)n1`, for which the pIC50 in assay [4] was 5.09; in assay [5], 4.44; in assay [3], 6.51.
In the same order, the values of `COc1ccc2cc(-c3nc(C(=O)NO)co3)ccc2c1` are 4.54, 4.65 and 6.74.
For `COc1ccc(-c2nc(C(=O)NO)co2)cc1`, the values for the pIC50 in assay [4], in assay [5] and in assay [3] were 4.29, 4.48 and 6.71, respectively. This compound registered a 50% growth inhibitory concentration (GI50) in assay [6] (Homo sapiens, HL-60, 72 h) of 29.2 µM.
As for `O=C(NO)c1coc(-c2ccc(F)cc2)n1`, the negative-log IC50 (pIC50) in assay [4] was 4.36; in assay [5], 4.62; in assay [3] it was 6.96. Also, the GI50 in assay [6] (Homo sapiens, HL-60, 72 h) was found to be 30.1 µM.
On to `O=C(NO)c1csc(C(c2ccccc2)c2ccccc2)n1`, for which the results for the pIC50 in assay [4], in assay [5] and in assay [3] were 4.89, 4.32 and 5.43, respectively.
Turning to `O=C(NO)c1coc(-c2ccc3ccccc3c2)n1`, the pIC50 is 4.58 in assay [4], 4.91 in assay [5] and 7.05 in assay [3]. Besides, in assay [6] (Homo sapiens, HL-60, 72 h), the GI50 is 6.3 µM.
Take `O=C(NO)c1coc(-c2ccccc2Br)n1`: the pIC50 in assay [4] is 4.69; in assay [5] it was 4.65; in assay [3], 5.66.
Regarding `O=C(NO)c1coc(-c2ccccc2)n1`, the pIC50 is 4.38 in assay [4], 4.52 in assay [5] and 6.57 in assay [3]. The same compound registered a GI50 in assay [6] (Homo sapiens, HL-60, 72 h) of 44.1 µM.
Take `O=C(NO)c1coc(-c2cccc(-c3ccccc3)c2)n1`: the values for the pIC50 in assay [4], in assay [5] and in assay [3] were 5.00, 4.72 and 6.30, respectively.
On to `O=C(NO)c1csc(Cc2ccccc2)n1`, for which the figures for the pIC50 in assay [4], in assay [5] and in assay [3] were 4.46, 4.08 and 5.60, respectively.
Consider `O=C(NO)c1csc(-c2cnccn2)n1`, for which the results for the pIC50 in assay [4], in assay [5] and in assay [3] were 4.21, 4.08 and 5.05, respectively.
On to `O=C(NO)c1csc(-c2ccccc2)n1`, for which the pIC50 in assay [4] was 4.92; in assay [5], 4.99; in assay [3], 5.72.
The like results for `Cc1ccc(-c2nc(C(=O)NO)co2)cc1` were, in that order, 4.47, 4.40 and 6.50.
In assay [6] (Homo sapiens, HL-60, 72 h), `O=C(NO)c1coc(-c2ccc(Br)cc2)n1` returned a GI50 of 10.2 µM. This counts as double-digit micromolar.
Turning to `O=C(NO)c1coc(-c2ccc(Cl)cc2)n1`, the pIC50 in assay [4] is 4.51; in assay [5], 4.71; in assay [3] it was 7.09.
Consider `O=C(CCCCCCC(=O)Nc1ccccc1)NO` [VORINOSTAT], for which, in assay [6], growth was halved (GI50) at 0.08 µM.
Turning to `O=C(NO)c1noc(-c2ccccc2)n1`, the figures for the negative logarithm of the IC50 (pIC50) in assay [4], in assay [5] and in assay [3] were 4.41, 4.60 and 6.95, respectively.
Consider `O=C(NO)c1noc(-c2ccc(-c3ccccc3)cc2)n1`, for which the inhibition in assay [7] is 62%. Also, the pIC50 was 4.83 in assay [5] and 5.88 in assay [3].
With `O=C(NO)c1csc(-c2ccc(Br)cc2)n1`, the pIC50 in assay [4] was 4.44; in assay [5], 4.76; in assay [3] it was 5.97. The same compound returned a GI50 in assay [6] (Homo sapiens, HL-60, 72 h) of 11.1 µM.
